Experimental data gathered from unrelated publications.
Compare with care: the assays were run in different laboratories.
Target: Acetylcholinesterase (ache, Electrophorus electricus, UniProt O42275)
Effect on: enzyme activity
Mode: inhibitor

CC(C)=CCC/C(C)=C/COc1cc(O)cc(O)c1C(=O)c1ccccc1  IC50: 192 µM
Cc1c(C(=O)[C@H]2[C@H](c3cn(C)c4ccccc34)[C@H]3CSCN3[C@]23C(=O)Nc2ccccc23)cnn1-c1ccccc1  IC50 (Ellman): > 100 µM
CC=C1[C@H]2C=C(C)C[C@]1(N)c1cc(OCCC)c(=O)[nH]c1C2  IC50 (Ellman): 10.2 µM
CCOc1ccc(C=NNC(=S)NCC(=O)c2ccc(-c3ccccc3)cc2)cc1  IC50 (Ellman): 460 µM
COc1cc2c(cc1OC)CN(S(=O)(=O)CCc1cn(-c3cnc4ccccc4c3)nn1)CC2  IC50 (Ellman): 0.028 µM
CC(C)c1cc(C(C)C)c(S(=O)(=O)NNC(=O)C(=O)NNS(=O)(=O)c2c(C(C)C)cc(C(C)C)cc2C(C)C)c(C(C)C)c1  IC50 (Ellman; with preincubation): 4.25 µM
C#CCNc1nc(NCCCC2CCN(Cc3ccccc3)CC2)c(C#N)cc1C#N  IC50 (Ellman): 0.0047 µM
COc1cccc2cc(C(=O)NCC3CCN(Cc4ccccc4)CC3)oc12  IC50 (Ellman): 19.9 µM
Cc1c(C(=O)[C@H]2[C@H](c3cn(C)c4ccccc34)[C@H]3CCCN3[C@]23C(=O)Nc2cc(Cl)ccc23)cnn1-c1ccccc1  IC50 (Ellman): > 100 µM
O=C(CNC(=S)NN=Cc1ccc([N+](=O)[O-])cc1)c1ccc([N+](=O)[O-])cc1  IC50 (Ellman): 446 µM
CC=C1[C@H]2C=C(C)C[C@]1(N)c1cc(OC)c(=O)[nH]c1C2  IC50 (Ellman): 0.16 µM
CC1=C(C)C(=O)O[C@@H]([C@](C)(O)[C@H]2CC[C@H]3[C@@H]4[C@@H]5O[C@@H]5[C@@]5(O)CC=CC(=O)[C@]5(C)[C@H]4CC[C@]23C)C1  IC50 (Ellman): 107 µM
CC=C1[C@H]2C=C(C)C[C@]1(N(C)C)c1ccc(=O)[nH]c1C2  IC50 (Ellman): 0.61 µM
O=C(NCCN1CCN(Cc2ccccc2)CC1)c1cc2cccc(O)c2o1  IC50 (Ellman): 20 µM
CC=C1[C@H]2C=C(C)C[C@]1(N)c1cc(N)c(=O)[nH]c1C2  IC50 (Ellman): 0.32 µM
Cc1c(C(=O)[C@H]2[C@H](c3c[nH]c4ccccc34)[C@H]3CSCN3[C@]23C(=O)Nc2ccccc23)cnn1-c1ccccc1  IC50 (Ellman): 57.1 µM
COc1cccc2cc(C(=O)NCCN3CCN(Cc4ccccc4)CC3)oc12  IC50 (Ellman): 4 µM
CC=C1[C@H]2C=C(C)C[C@]1(N)c1cc(I)c(=O)[nH]c1C2  IC50 (Ellman): 14.1 µM
Cc1c(C(=O)[C@H]2[C@H](c3c[nH]c4ccc(Br)cc34)[C@H]3CSCN3[C@]23C(=O)Nc2ccc([N+](=O)[O-])cc23)cnn1-c1ccccc1  IC50 (Ellman): 24.1 µM
CC=C1[C@H]2C=C(C)C[C@]1(N)c1cc(OCC)c(=O)[nH]c1C2  IC50 (Ellman): 0.22 µM
C#CCN(C)c1nc(NCCCCC2CCN(Cc3ccccc3)CC2)c(C#N)c(-c2ccccc2)c1C#N  IC50 (Ellman): 0.023 µM
